In data set [1] the test system is Mycobacterium tuberculosis. Nature of the data set: Antimycobacterial activity against Mycobacterium tuberculosis H37Rv after 7 days by microbroth dilution method. The data set is classed as functional. As to conditions: 168 h. The method in brief:
(§1)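 REMA. 3-week H37Rv culture (2nd generation on Löwenstein–Jensen) vortexed with glass beads, set to 1.0 McFarland in 7H9, diluted 20-fold in 7H9 + OADC. 2-fold dilutions, final 1.6–400 µg/mL, 200 µL wells. 7 days at 35 °C, then resazurin 18 h. Fluorescence ex 520/em 590. MIC where signal plateaued or matched the 1% population control (t test).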

Another data set relates to Bacillus subtilis. The data set is described as follows: Antibacterial activity against Bacillus subtilis MTCC 121 after 24 hrs by well diffusion method. The data set is classed as functional. As to conditions: MTCC 121, 24 h. In general terms: In agar diffusion tests the substance spreads into inoculated agar from a disc or well.
Data set [2] concerns Staphylococcus aureus. The data set is described as follows: Antibacterial activity against Staphylococcus aureus MLS16 MTCC 2940 after 24 hrs by well diffusion method. As to conditions: MLS16 MTCC 2940, 24 h. The data set is classed as functional.
For data set [3], the system named is Staphylococcus aureus. The data set is described as follows: Antibacterial activity against methicillin-resistant Staphylococcus aureus DSM 11822 after 18 hrs. The data set is classed as functional. The conditions noted are these: DSM 11822, 18 h. In a few lines:
(§2)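 Broth microdilution MIC. Gram-negatives grown overnight at 37 °C in Müller-Hinton broth + 1% glucose, pH 7.2; Gram-positives in trypticase soy broth with yeast extract, pH 7.2. Inoculum 5×10^5 cfu/mL final. Serial dilutions from 100 µM down to 0.2 µM, DMSO ≤1%. 18 h at 37 °C, moist; OD600. MIC = lowest concentration completely suppressing growth.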

The test system of data set [4] is Staphylococcus aureus. The data set is described as follows: Antibacterial activity against methicillin-resistant Staphylococcus aureus RKI 11-02670 after 18 hrs. The data set is classed as functional. As to conditions: RKI 11-02670, 18 h. In a few lines: as §2
In another data set the test system is Acinetobacter baumannii. The data set is described as follows: Antibacterial activity against Acinetobacter baumannii DSM 30007 after 18 hrs. The data set is classed as functional. The conditions noted are these: DSM 30007, 18 h. The method in brief:
as §2

The next data set relates to Klebsiella pneumoniae. Nature of the data set: Antibacterial activity against Klebsiella pneumoniae DSM 11678 after 18 hrs. The data set is classed as functional. As to conditions: DSM 11678, 18 h. The method in brief: as §2
Data set [5] is described as follows: (§3) Cytotoxicity against human MCF7 cells assessed as reduction in cell viability after 5 days by WST1 assay. The data set is classed as cell-based. The conditions noted are these: human, MCF7 cells. In a few lines:
(§4)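 MCF-7 cells, 3000 per well, in RPMI + 5% FBS, 0.5% NEAA, 0.5% GlutaMAX and insulin 5 µg/mL. Exposed to serially diluted compound for 5 days. WST-1 incubation 2 h at 37 °C, absorbance read at 450 nm (reference 600 nm). Viability given as % of controls.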

Another data set concerns MCF7. The data set is described as §3. The data set is classed as cell-based. As to conditions: Homo sapiens, MCF7, 120 h. In a few lines:
as §4

The subject of a further data set is KB 3-1. Nature of the data set: (§5) Cytotoxicity against human KB-3-1 cells assessed as reduction in cell viability after 5 days by WST1 assay. The data set is classed as cell-based. As to conditions: Homo sapiens, KB 3-1, 120 h. The method in brief: (§6)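 KB-3-1 or L929 cells, 1500 per well, in DMEM + 5% FBS. Exposed to serially diluted compound for 5 days. WST-1 added, plates incubated at 37 °C (20 min for KB-3-1), absorbance read at 450 nm (reference 600 nm). Viability given as % of controls.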

Data set [6] in a line: as §5. The data set is classed as cell-based. The conditions noted are these: human, KB-3-1 cells. The method in brief: as §6
Data set [7] can be described thus: Cytotoxicity against human FS4-LTM cells assessed as reduction in cell viability after 24 hrs by WST1 assay. The data set is classed as cell-based. In a few lines:
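FS4-LTM conditionally immortalized human fibroblasts, kept without doxycycline for primary-like behaviour, in DMEM + 5% FBS. Exposed to serially diluted compound for 24 h. WST-1 added, plates incubated at 37 °C, absorbance read at 450 nm (reference 600 nm). Viability given as % of controls set to 100%.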
(In general: Tetrazolium assays rely on reduction of a dye to a coloured formazan, in cell work by metabolically active cells.)

A further data set concerns Escherichia coli. Nature of the data set: Growth inhibition of Escherichia coli DSM 1116 at 100 uM after 18 hrs relative to control. The data set is classed as functional. The conditions noted are these: DSM 1116, 18 h, read-out: GI. In a few lines: (§7)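 Gram-negative culture grown overnight at 37 °C in Müller-Hinton broth + 1% glucose, pH 7.2, then tested at 5×10^5 cfu/mL final. Compound at 100 µM from DMSO stock, DMSO ≤1%. Incubated 18 h at 37 °C under moist conditions. OD600 read; value reported as % growth inhibition.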

Data set [8] deals with Mycobacterium tuberculosis. Nature of the data set: Antimycobacterial activity against Mycobacterium tuberculosis H37Rv after 7 days by REMA. As to conditions: 168 h. The data set is classed as functional. The method in brief: as §1
The next data set concerns Enterococcus faecium. The data set is described as follows: Antibacterial activity against Enterococcus faecium DSM 20477 after 18 hrs. The conditions noted are these: DSM 20477, 18 h. The data set is classed as functional. In a few lines:
as §2

Data set [9] is described as follows: (§8) Cytotoxicity against mouse L929 cells assessed as reduction in cell viability after 5 days by WST1 assay. The data set is classed as cell-based. The conditions noted are these: mouse, L929 cells. The method in brief: as §6
In another data set the test system is L929. The description is as §8. The data set is classed as cell-based. As to conditions: Mus musculus, L929, 120 h. In a few lines: as §6
The subject of a further data set is Pseudomonas aeruginosa. The data set is described as follows: Growth inhibition of Pseudomonas aeruginosa PA7 DSM 24068 at 100 uM after 18 hrs relative to control. The data set is classed as functional. As to conditions: PA7 DSM 24068, 18 h, read-out: GI. The method in brief:
as §7

Molecules are shown by their SMILES. In brackets after ≈: the same amount, converted by molar mass. Bounds are passed on as bounds.

In general, MIC refers to the least concentration at which growth counts as inhibited. Read a low MIC as inhibition by little substance. `O=[N+]([O-])c1ccc(C2=NOC(c3ccc(N4CCC(Oc5ccc(OC(F)(F)F)cc5)CC4)c(F)c3)C2)o1` (stereo not given) had a minimum inhibitory concentration (MIC) in data set [1] of 0.001 µg/mL (≈ 0.00187 µM).

Consider `O=C(NCc1cn(-c2ccccc2)nn1)c1ccc([N+](=O)[O-])o1`, for which the values for the minimum inhibitory concentration (MIC) against Bacillus subtilis and against Staphylococcus aureus [2] were 7.8 µg/mL (≈ 24.9 µM) and 1.9 µg/mL (≈ 6.06 µM), respectively.

One may read the EC50 as the midpoint of the concentration-response curve. A lower EC50 goes with an effect from little substance. As a reminder, the IC90 is the concentration needed for an effect of 90%. A word on the IC50: it is the midpoint of a concentration-inhibition curve. `CC1(C(=O)NC2CCCCC2)CN(S(=O)(=O)c2ccccc2[N+](=O)[O-])CC(=O)N1/N=C/c1ccc([N+](=O)[O-])o1` (stereo not given): the MIC with Staphylococcus aureus [3] was 100 µM (≈ 56.3 µg/mL); with Staphylococcus aureus [4], 100 µM (≈ 56.3 µg/mL); in the data set with Acinetobacter baumannii, over 100 µM; against Klebsiella pneumoniae, over 100 µM; in data set [8] it was 22 µM (≈ 12.4 µg/mL); in the data set on Enterococcus faecium it was over 100 µM. For the same compound, in the data set on Staphylococcus aureus [4], the half-maximal effective concentration (EC50) was 75 µM. Moreover, the IC90 at 120 h in data set [5], in data set [6] and in [9] was over 100 µM throughout. For the same compound, the IC50 is 12 µM in the data set on MCF7; 26.7 to 27 µM with KB 3-1; 12 to 100 µM in data set [7] (Homo sapiens, FS4-LTM, 24 h); 22.9 to 100 µM with L929. In addition, the IC90 at 24 h in data set [7] (human, FS4-LTM cells) is over 100 µM. Further, the values for the inhibition of growth at 100 µM in the data set with Escherichia coli and in the data set on Pseudomonas aeruginosa were 88% and 85%, respectively.

The record behind these values is ChEMBL document CHEMBL3992553, “New nitrofurans amenable by isocyanide multicomponent chemistry are active against multidrug-resistant and poly-resistant Mycobacterium tuberculosis” (Bioorg Med Chem, 2017).
